Values after ≈ are worked out from the molar mass of the structure shown.
Legend:
Escherichia coli = experiment: Antibacterial activity against Escherichia coli ATCC 25922 assessed as growth inhibition after 18 hrs by CLSI microbroth dilution assay; format: functional; details: ATCC 25922, 18 h
Staphylococcus aureus = experiment: Antibacterial activity against Staphylococcus aureus ATCC 27660 assessed as growth inhibition after 18 hrs by CLSI microbroth dilution assay; format: functional; details: ATCC 27660, 18 h
[1] = Hemolytic activity in human RBC assessed as hemoglobin release after 1 hr; format: ADME, cell-based, Erythrocyte; details: human red blood cells
Outline: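 Human red blood cells were exposed to the compounds. The value is the HC50, the concentration that produces 50% hemolysis of the RBCs.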

For `NCCCOc1cc(OCCCN)cc(-c2cc(NC(=O)c3ccc(-c4ccccc4)cc3)cc(-c3cc(OCCCN)cc(OCCCN)c3)c2)c1`, the MIC (Escherichia coli) was 25 µg/mL (≈ 34.8 µM), the MIC (Staphylococcus aureus) was 1.56 µg/mL (≈ 2.17 µM) and the HC50 at 1 h [1] was 113 µg/mL.

With `NCCCOc1cc(OCCCN)cc(-c2cc(-c3cc(OCCCN)cc(OCCCN)c3)cc(-c3cc(C(F)(F)F)cc(C(F)(F)F)c3)c2)c1` the MIC (Escherichia coli) was 6.25 µg/mL (≈ 8.51 µM), the MIC (Staphylococcus aureus) was 1.56 µg/mL (≈ 2.12 µM) and the HC50 at 1 h [1] was 34 µg/mL.

With `NCCCOc1cc(OCCCN)cc(-c2cc(-c3cc(OCCCN)cc(OCCCN)c3)cc(-c3cc4ccccc4[nH]3)c2)c1` the MIC (Escherichia coli) was 6.25 µg/mL (≈ 9.8 µM), the MIC (Staphylococcus aureus) was 1.56 µg/mL (≈ 2.45 µM) and the HC50 at 1 h [1] was 634 µg/mL.

Ac-GIGKFLKKAKKFGKAFVKILKK-NH2 showed an MIC (Escherichia coli) of 16 µg/mL, an MIC (Staphylococcus aureus) of 8 µg/mL and an HC50 at 1 h [1] of 120 µg/mL.

Work on `NCCCOc1cc(OCCCN)cc(-c2cc(NC(=O)Cc3c[nH]c4ccccc34)cc(-c3cc(OCCCN)cc(OCCCN)c3)c2)c1` yielded an MIC (Escherichia coli) greater than 50 µg/mL, an MIC (Staphylococcus aureus) of 12.5 µg/mL (≈ 18 µM) and an HC50 at 1 h [1] of 519 µg/mL.

`NCCCOc1cc(OCCCN)cc(-c2cc(NC(=O)c3ccc4ccccc4c3)cc(-c3cc(OCCCN)cc(OCCCN)c3)c2)c1` showed an MIC (Escherichia coli) greater than 50 µg/mL, an MIC (Staphylococcus aureus) of 6.25 µg/mL (≈ 9.03 µM) and an HC50 at 1 h [1] of 422 µg/mL.

Work on `NCCCOc1cc(OCCCN)cc(-c2cc(NC(=O)c3ccccc3)cc(-c3cc(OCCCN)cc(OCCCN)c3)c2)c1` yielded an MIC (Escherichia coli) greater than 50 µg/mL, an MIC (Staphylococcus aureus) of 50 µg/mL (≈ 77.9 µM) and an HC50 at 1 h [1] greater than 1000 µg/mL.

With `CC(C)(C)c1ccc(-c2cc(-c3cc(OCCCN)cc(OCCCN)c3)cc(-c3cc(OCCCN)cc(OCCCN)c3)c2)cc1` the MIC (Escherichia coli) was 3.13 µg/mL (≈ 4.78 µM), the MIC (Staphylococcus aureus) was 1.56 µg/mL (≈ 2.38 µM) and the HC50 at 1 h [1] was 41 µg/mL.

`Cc1ccc(-c2cc(-c3cc(OCCCN)cc(OCCCN)c3)cc(-c3cc(OCCCN)cc(OCCCN)c3)c2)cc1` showed an MIC (Escherichia coli) of 3.13 µg/mL (≈ 5.11 µM), an MIC (Staphylococcus aureus) of 0.78 µg/mL (≈ 1.27 µM) and an HC50 at 1 h [1] of 279 µg/mL.

Compound `NCCCOc1cc(OCCCN)cc(-c2cc(-c3ccccc3)cc(-c3cc(OCCCN)cc(OCCCN)c3)c2)c1` has an MIC (Escherichia coli) of 3.13 µg/mL (≈ 5.23 µM), an MIC (Staphylococcus aureus) of 12.5 µg/mL (≈ 20.9 µM) and an HC50 at 1 h [1] of 537 µg/mL.
